Assay [1] relates to Citrobacter freundii. The experiment in a line: Antimicrobial activity against aac(6')-Ib-cr-positive Citrobacter freundii PU55 harboring GyrA T83I, ParC S80I mutant, wild-type GyrB, qnrA genes by agar dilution method in presence of Tazobactam. The format is functional. A digest of the protocol:
(§1)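 MICs were determined by CLSI agar dilution (M7-A7) and interpreted by CLSI M100-S17 breakpoints. The curator's line names the β-lactamase inhibitor added.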

In assay [2] the test system is Citrobacter freundii. Briefly: Antimicrobial activity against aac(6')-Ib-cr-positive Citrobacter freundii PU55T harboring wild-type GyrA, ParC, GyrB and qnrA genes by agar dilution method in presence of Tazobactam. The format is functional. A digest of the protocol: (§2)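 MICs were determined by the CLSI agar dilution method (M7-A7) and interpreted against CLSI M100-S17 breakpoints.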

The subject of assay [3] is Klebsiella pneumoniae. The experiment in a line: Antimicrobial activity against aac(6')-Ib-cr-positive Klebsiella pneumoniae SY26 harboring GyrA S83I, ParC S80I mutant, wild-type GyrB and qnrB genes by agar dilution method in presence of Tazobactam. It counts as functional. The method in brief:
(§3)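 MICs measured by CLSI agar dilution (M7-A7) and interpreted against CLSI M100-S17 breakpoints. Strains were clinical Enterobacteriaceae isolates or the azide-resistant E. coli J53 recipient.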
In general terms: Agar dilution tests growth on a series of plates holding different concentrations.

The test system of assay [4] is Escherichia coli. Briefly: Antimicrobial activity against aac(6')-Ib-cr-positive Escherichia coli FJ3T harboring wild-type GyrA, ParC, GyrB and qnrB genes by agar dilution method in presence of Tazobactam. It counts as functional. The method in brief:
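Transconjugants came from conjugation of qnr and/or aac(6')-Ib-cr donors into azide-resistant E. coli J53. […] MICs were measured by CLSI agar dilution (M7-A7) and interpreted per M100-S17.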

For assay [5], the system named is Enterobacter cloacae. Briefly: Antimicrobial activity against aac(6')-Ib-cr-negative Enterobacter cloacae FJ61T harboring qnrS gene by agar dilution method in presence of Tazobactam. The format is functional. A digest of the protocol:
as §2

Assay [6] concerns Enterobacter cloacae. Briefly: Antimicrobial activity against aac(6')-Ib-cr-positive Enterobacter cloacae FJ63T harboring qnrS gene by agar dilution method in presence of Tazobactam. The format is functional. The method in brief:
as §2

For assay [7], the system named is Enterobacter cloacae. Briefly: Antimicrobial activity against aac(6')-Ib-cr-negative Enterobacter cloacae FJ67 harboring […] and qnrS genes by agar dilution method in presence of Tazobactam. It counts as functional. A digest of the protocol: as §2
In assay [8] the test system is Enterobacter cloacae. Briefly: Antimicrobial activity against aac(6')-Ib-cr-negative Enterobacter cloacae FJ67T harboring qnrS gene by agar dilution method in presence of Tazobactam. The format is functional. A digest of the protocol: as §2
Assay [9] has as its system Escherichia coli. Briefly: Antimicrobial activity against aac(6')-Ib-cr-negative Escherichia coli PU12T harboring wild-type GyrA, GyrB, ParC and qnrS genes by agar dilution method in presence of clavulanic acid. The format is functional. A digest of the protocol: (§4)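 Transconjugants came from conjugation of qnr and/or aac(6')-Ib-cr-carrying donors with azide-resistant E. coli J53. […] MICs were determined by CLSI agar dilution (M7-A7) and interpreted by M100-S17.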

Assay [10] relates to Citrobacter freundii. The experiment in a line: Antimicrobial activity against aac(6')-Ib-cr-positive Citrobacter freundii PU55 harboring GyrA T83I, ParC S80I mutant, wild-type GyrB, qnrA genes by agar dilution method. It counts as functional. A digest of the protocol:
as §2

Assay [11] relates to Citrobacter freundii. Briefly: Antimicrobial activity against aac(6')-Ib-cr-positive Citrobacter freundii PU55T harboring wild-type GyrA, ParC, GyrB and qnrA genes by agar dilution method.
Assay [12] relates to Citrobacter freundii. Briefly: Antimicrobial activity against aac(6')-Ib-cr-positive Citrobacter freundii PU55T harboring wild-type GyrA, ParC, GyrB and qnrA genes by agar dilution method in presence of clavulanic acid. It counts as functional. The method in brief:
as §4

Assay [13] concerns Klebsiella pneumoniae. The experiment in a line: Antimicrobial activity against aac(6')-Ib-cr-negative Klebsiella pneumoniae SY22T harboring qnrS gene by agar dilution method in presence of clavulanic acid. The format is functional. A digest of the protocol: as §4
Assay [14] relates to Klebsiella pneumoniae. Briefly: Antimicrobial activity against aac(6')-Ib-cr-positive Klebsiella pneumoniae SY26 harboring GyrA S83I, ParC S80I mutant, wild-type GyrB and qnrB genes by agar dilution method. The format is functional. A digest of the protocol:
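MICs were determined on clinical isolates by CLSI agar dilution (M7-A7) and interpreted against CLSI M100-S17 breakpoints.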

In assay [15] the test system is Citrobacter freundii. The experiment in a line: Antimicrobial activity against aac(6')-Ib-cr-positive Citrobacter freundii TJ15 harboring GyrA T83I, ParC S80I mutant, wild-type GyrB, qnrB genes by agar dilution method. The format is functional. The method in brief:
as §2

The subject of assay [16] is Citrobacter freundii. The experiment in a line: Antimicrobial activity against aac(6')-Ib-cr-positive Citrobacter freundii TJ15 harboring GyrA T83I, ParC S80I mutant, wild-type GyrB, qnrB genes by agar dilution method in presence of clavulanic acid. It counts as functional. The method in brief: as §1
The subject of assay [17] is Citrobacter freundii. Briefly: Antimicrobial activity against aac(6')-Ib-cr-positive Citrobacter freundii TJ15T harboring wild-type GyrA, ParC, GyrB genes by agar dilution method in presence of clavulanic acid. It counts as functional. A digest of the protocol:
as §2

Assay [18] deals with Enterobacter cloacae. The experiment in a line: Antimicrobial activity against aac(6')-Ib-cr-negative Enterobacter cloacae WH42 harboring wild-type GyrA, ParC, GyrB and qnrA genes by agar dilution method. The format is functional.
Assay [19] deals with Enterobacter cloacae. The experiment in a line: Antimicrobial activity against aac(6')-Ib-cr-negative Enterobacter cloacae WH42T harboring qnrA gene by agar dilution method. The format is functional.
Assay [20] relates to Escherichia coli. Briefly: Antimicrobial activity against Escherichia coli J53 harboring wild-type GyrA, ParC, GyrB genes by agar dilution method in presence of beta-lactamase inhibitor clavulanic acid. The format is functional. A digest of the protocol:
as §1

In assay [21] the test system is Enterobacter cloacae. The experiment in a line: Antimicrobial activity against aac(6')-Ib-cr-negative Enterobacter cloacae FJ61T harboring qnrS gene by agar dilution method in presence of clavulanic acid. The format is functional. The method in brief:
as §4

The subject of assay [22] is Enterobacter cloacae. Briefly: Antimicrobial activity against aac(6')-Ib-cr-negative Enterobacter cloacae FJ67 harboring […] and qnrS genes by agar dilution method. It counts as functional.
For assay [23], the system named is Enterobacter cloacae. Briefly: Antimicrobial activity against aac(6')-Ib-cr-negative Enterobacter cloacae FJ67T harboring qnrS gene by agar dilution method. It counts as functional.
Assay [24] deals with Enterobacter cloacae. The experiment in a line: Antimicrobial activity against aac(6')-Ib-cr-negative Enterobacter cloacae GZ47 harboring qnrB and qnrS genes by agar dilution method in presence of clavulanic acid. It counts as functional. A digest of the protocol: as §3
Assay [25] relates to Enterobacter cloacae. Briefly: Antimicrobial activity against aac(6')-Ib-cr-negative Enterobacter cloacae GZ51 harboring qnrA gene by agar dilution method in presence of clavulanic acid. The format is functional. The method in brief:
as §1

Assay [26] concerns Enterobacter cloacae. Briefly: Antimicrobial activity against aac(6')-Ib-cr-negative Enterobacter cloacae GZ51T harboring qnrA gene by agar dilution method in presence of clavulanic acid. The format is functional. The method in brief: as §4
For assay [27], the system named is Citrobacter freundii. The experiment in a line: Antimicrobial activity against aac(6')-Ib-cr-positive Citrobacter freundii JN1 harboring GyrA T83I, ParC S80I mutant, wild-type GyrB and qnrA genes by agar dilution method. It counts as functional. The method in brief:
as §2

Assay [28] deals with Citrobacter freundii. The experiment in a line: Antimicrobial activity against aac(6')-Ib-cr-positive Citrobacter freundii JN1 harboring GyrA T83I, ParC S80I mutant, wild-type GyrB and qnrA genes by agar dilution method in presence of clavulanic acid. It counts as functional. The method in brief: as §2
Assay [29] concerns Citrobacter freundii. Briefly: Antimicrobial activity against aac(6')-Ib-cr-positive Citrobacter freundii JN1T by agar dilution method. The format is functional. A digest of the protocol: as §2
Assay [30] deals with Citrobacter freundii. The experiment in a line: Antimicrobial activity against aac(6')-Ib-cr-positive Citrobacter freundii JN1T by agar dilution method in presence of clavulanic acid. It counts as functional. The method in brief:
as §4

Assay [31] deals with Klebsiella pneumoniae. The experiment in a line: Antimicrobial activity against aac(6')-Ib-cr-positive Klebsiella pneumoniae JN41T harboring qnrB gene by agar dilution method in presence of clavulanic acid. The format is functional. A digest of the protocol: as §4
The subject of assay [32] is Citrobacter freundii. Briefly: Antimicrobial activity against aac(6')-Ib-cr-positive Citrobacter freundii JS33 harboring GyrA T83I mutant, wild-type ParC, GyrB, qnrA and qnrB genes by agar dilution method in presence of clavulanic acid. It counts as functional. A digest of the protocol:
as §1

In brackets after ≈: the same amount, converted by molar mass. Bounds are passed on as bounds.

The MIC is the smallest concentration in the dilution series that meets the test's criterion for growth inhibition. Take `CCN1CCN(C(=O)N[C@@H](C(=O)N[C@@H]2C(=O)N3[C@@H]2SC(C)(C)[C@@H]3C(=O)O)c2ccccc2)C(=O)C1=O` [PIPERACILLIN]: the MIC is 64 µg/mL with Citrobacter freundii [1]; 4 µg/mL in the assay on Citrobacter freundii [2]; 16 µg/mL in the assay on Klebsiella pneumoniae [3]; 1 µg/mL in the assay on Escherichia coli [4]; 1 µg/mL in the assay on Enterobacter cloacae [5]; 2 µg/mL with Enterobacter cloacae [6]. The MIC with Enterobacter cloacae [7] and in the assay with Enterobacter cloacae [8] was 1 µg/mL each time.

Regarding `CO/N=C(\C(=O)N[C@@H]1C(=O)N2C(C(=O)O)=C(COC(C)=O)CS[C@H]12)c1csc(N)n1` [CEFOTAXIME], the MIC was 0.032 µg/mL in the assay with Escherichia coli [9]; 128 µg/mL (≈ 281 µM) in the assay with Citrobacter freundii [10]; 0.064 µg/mL (≈ 0.141 µM) against Citrobacter freundii [11]; 0.032 µg/mL in the assay with Citrobacter freundii [12]; 0.032 µg/mL with Klebsiella pneumoniae [13]; 8 µg/mL (≈ 17.6 µM) with Klebsiella pneumoniae [14]. Besides, the MIC in the assay on Citrobacter freundii [15] turned out to be 1 µg/mL (≈ 2.2 µM); in the assay on Citrobacter freundii [16], 16 µg/mL; in the assay on Citrobacter freundii [17], 0.125 µg/mL; with Enterobacter cloacae [18], 256 µg/mL (≈ 562 µM); against Enterobacter cloacae [19], 8 µg/mL (≈ 17.6 µM); with Escherichia coli [20], 0.032 µg/mL. The MIC amounted to 0.032 µg/mL with Enterobacter cloacae [21]; 256 µg/mL (≈ 562 µM) against Enterobacter cloacae [22]; 64 µg/mL (≈ 141 µM) in the assay on Enterobacter cloacae [23]; 8 µg/mL in the assay on Enterobacter cloacae [24]; 32 µg/mL with Enterobacter cloacae [25]; 0.032 µg/mL with Enterobacter cloacae [26]. In addition, the minimum inhibitory concentration (MIC) was greater than 256 µg/mL in the assay on Citrobacter freundii [27]; 128 µg/mL in the assay with Citrobacter freundii [28]; 8 µg/mL (≈ 17.6 µM) against Citrobacter freundii [29]; 0.032 µg/mL in the assay on Citrobacter freundii [30]; 0.032 µg/mL in the assay with Klebsiella pneumoniae [31]; 64 µg/mL in the assay with Citrobacter freundii [32].
